Laboratory results published in publication PMC5797669 (Cellular signalling, 2016).
Where no end group is shown, it is not given here.

Columns and labels:
hY4R S^7.100/103A = hY4R S^7.100/103A (Homo sapiens, UniProt P50391, S369A/S372A); assay: TAMRA-hPP ligand uptake by fluorescence microscopy; type: cell-based; conditions: HEK293, 100 nM, 60 min, acidic wash pH 3.0, Mean ± S.E.M., n ≥ 4
Outline: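 HEK293 cells on slides at 70–80% confluence, transfected (Lipofectamine 2000) with 1 µg receptor plasmid. Next day, starved 30 min at 37 °C in Opti-MEM, optionally with Hoechst33342. […] Intracellular fluorescence quantified per cell, ≥10 cells per experiment.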

hY4R point mutants = assay: [^125I]-hPP cell surface binding assay; design: species or system human; conditions: all point mutants; HEK293; compared to WT (set to 100%)
Outline: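 EYFP-fused receptor constructs transiently expressed in HEK293: 7 µg receptor DNA per 6-well by Lipofectamine 2000. Cells re-seeded next day into poly-D-lysine-coated 48-well plates and grown to confluence. Specific [125I]-hPP binding of each mutant expressed relative to wild-type receptor specific binding.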

[1] = target: hY4R point mutant S^7.93/96A, C-terminally fused to RLuc8 (human) (UniProt P50391); assay: FRET or BRET
Sequence of hY4R point mutant S^7.93/96A, C-terminally fused to RLuc8 (human) (P50391 whole entry, stated change not applied, the tested form may be a part): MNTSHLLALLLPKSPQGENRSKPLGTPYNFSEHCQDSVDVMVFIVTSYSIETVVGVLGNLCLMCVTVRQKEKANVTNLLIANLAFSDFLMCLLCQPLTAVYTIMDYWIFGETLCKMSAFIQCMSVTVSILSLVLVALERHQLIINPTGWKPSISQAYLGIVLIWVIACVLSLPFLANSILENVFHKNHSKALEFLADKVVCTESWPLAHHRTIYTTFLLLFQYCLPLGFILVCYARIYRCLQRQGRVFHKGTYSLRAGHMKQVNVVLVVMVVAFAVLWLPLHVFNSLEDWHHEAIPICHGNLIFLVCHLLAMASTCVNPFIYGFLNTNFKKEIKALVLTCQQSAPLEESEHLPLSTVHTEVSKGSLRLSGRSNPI

[2] = target: hY4R deletion mutant Δ7.93, C-terminally fused to RLuc8 (human) (UniProt P50391); assay: FRET or BRET
Sequence of hY4R deletion mutant Δ7.93, C-terminally fused to RLuc8 (human) (P50391 whole entry, stated change not applied, the tested form may be a part): as above

[3] = target: hY4R deletion mutant Δ7.78, C-terminally fused to RLuc8 (human) (UniProt P50391); assay: FRET or BRET
Sequence of hY4R deletion mutant Δ7.78, C-terminally fused to RLuc8 (human) (P50391 whole entry, stated change not applied, the tested form may be a part): as above

[4] = target: hY4R deletion mutant Δ7.97, C-terminally fused to RLuc8 (human) (UniProt P50391); assay: FRET or BRET
Sequence of hY4R deletion mutant Δ7.97, C-terminally fused to RLuc8 (human) (P50391 whole entry, stated change not applied, the tested form may be a part): as above

[5] = target: hY4R point mutant S^7.100/103A, C-terminally fused to RLuc8 (human) (UniProt P50391); assay: FRET or BRET
Sequence of hY4R point mutant S^7.100/103A, C-terminally fused to RLuc8 (human) (P50391 whole entry, change not shown, the tested form may be a part): as the sequence (P50391 whole entry, stated change not applied, the tested form may be a part) above

[6] = target: hY4R point mutant T^7.87/90A, C-terminally fused to RLuc8 (human) (UniProt P50391); assay: FRET or BRET
Sequence of hY4R point mutant T^7.87/90A, C-terminally fused to RLuc8 (human) (P50391 whole entry, change not shown, the tested form may be a part): as the sequence (P50391 whole entry, stated change not applied, the tested form may be a part) above

[7] = target: hY4R point mutant E^7.78/79/81A, C-terminally fused to RLuc8 (human) (UniProt P50391); assay: FRET or BRET
Sequence of hY4R point mutant E^7.78/79/81A, C-terminally fused to RLuc8 (human) (P50391 whole entry, change not shown, the tested form may be a part): as the sequence (P50391 whole entry, stated change not applied, the tested form may be a part) above

[8] = target: hY4R point mutant S^7.80/86A, C-terminally fused to RLuc8 (human) (UniProt P50391); assay: FRET or BRET
Sequence of hY4R point mutant S^7.80/86A, C-terminally fused to RLuc8 (human) (P50391 whole entry, change not shown, the tested form may be a part): as the sequence (P50391 whole entry, stated change not applied, the tested form may be a part) above

[9] = target: N-terminally HA-tagged hY4R wild type fused to enhanced yellow fluorescent protein (human, UniProt P50391 1-375); assay: radioligand binding
Sequence of N-terminally HA-tagged hY4R wild type fused to enhanced yellow fluorescent protein (P50391 whole entry, the tested form may be a part): as the sequence (P50391 whole entry, stated change not applied, the tested form may be a part) above

Sequence of hY4R S^7.100/103A (P50391 whole entry S369A/S372A): as the sequence (P50391 whole entry, stated change not applied, the tested form may be a part) above, with S369A, S372A counted along it

With “TAMRA-hPP: hPP-derivative that was N-terminally modified with a TAMRA fluorophore” the “TAMRA-hPP uptake (intracellular fluorescence)” value (hY4R S^7.100/103A) was 78 ± 11%.

In the case of “[^125I]-hPP: radioligand used in binding experiments”, the “cell surface expression ([^125I]-hPP binding)” value (hY4R point mutants) is reported as over 78%.

“Bovine arrestin-3 N-terminally fused to Venus (from UniProt P32120 1-420) (natural protein)” was tested, and the arr-3 recruitment, maximum net BRET (% of WT) [1] was 49%, the arr-3 recruitment, maximum net BRET (% of WT) [2] was 174% and the arr-3 recruitment, maximum net BRET (% of WT) [3] was 1%. The arr-3 recruitment, maximum net BRET (% of WT) [4] was 186%, the arr-3 recruitment, maximum net BRET (% of WT) [5] was 95% and the arr-3 recruitment, maximum net BRET (% of WT) [6] was 51%. It also gave an arr-3 recruitment, maximum net BRET (% of WT) [7] of 25% and an arr-3 recruitment, maximum net BRET (% of WT) [8] of 33%.

B1: [^125I]-labelled human pancreatic polypeptide (peptide, UniProt P01298 30-65, looked up)
peptide: APLEPVYPGDNATPEQMAQYAADLRRYINMLTRPRY-NH2
modifications: also: 125I label (position not given here)
For B1, the “specific binding (% of WT)” value [9] was 100%.
